Measurements as given in paper PMC10975593 (ACS Omega, 2024).
pIC50: −log10 of the molar value. Where two headings read alike, the source gives them in different places.

Key:
UO-31 = test: NCI 60-cell line screen; assay type: cell-based, human
Outline: (§1)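 Test compounds were submitted to the National Cancer Institute and run under NCI's standard 60-cell-line protocols. Read-outs were taken from percent-growth versus log-concentration curves.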

A549 cancer cell line = test: MTT assay; assay type: cell-based; conditions: Homo sapiens, A549, 72 h
Outline: (§2)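 A549 in DMEM and MCF-7 in RPMI, each with 10% heat-inactivated FBS, 1% penicillin/streptomycin and 2 mmol/L glutamine at 37 °C, 5% CO2. Seeded at 2000 (A549) or 10,000 (MCF-7) cells/well and attached 24 h. Then 72 h with test compound at varying concentrations. MTT (5 mg/mL stock) added for 4 h at 37 °C, formazan dissolved in DMSO, absorbance read at 450/540 nm. Triplicates in three separate experiments.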

HCT-15 = test: NCI 60-cell line screen; assay type: cell-based, human
TK-10 = test: NCI 60-cell line screen; assay type: cell-based, human
Outline: as §1

Staphylococcus aureus = test: Disc diffusion antimicrobial test; assay type: cell-based; conditions: Staphylococcus aureus, 24 h, read-out: zone of inhibition (diameter of inhibition)
Outline: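 Disc diffusion on nutrient agar, test compound at 100 μg/mL with DMSO as solvent. Plates incubated at 37 °C for 24 h after inoculation, then zone of inhibition measured and compared with standards. Controls were DMSO, amoxicillin, ciprofloxacin and tetracycline.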

MOLT-4 = test: NCI 60-cell line screen; assay type: cell-based, human
UACC-257 = test: NCI 60-cell line screen; assay type: cell-based, human
Outline: as §1

NCI-H322M = test: NCI 60-cell line screen; assay type: cell-based, human
HL-60(TB) = conditions: leukemia
CAKI-1 = test: NCI 60-cell line screen; assay type: cell-based, human
NCI-H460 = test: NCI 60-cell line screen; assay type: cell-based, human
COLO 205 = test: NCI 60-cell line screen; assay type: cell-based, human
SK-OV-3 = test: NCI 60-cell line screen; assay type: cell-based, human
Outline: as §1

PC-3 = test: NCI 60-cell line screen; assay type: cell-based, human
Outline: as §1

A549/ATCC = test: NCI 60-cell line screen; assay type: cell-based, human
[1] = system: MCF-7 and A549 cancer cell lines; test: MTT assay, range over both cell lines; assay type: cell-based; conditions: read-out: IC50 values, range
Outline: as §2

OVCAR-5 = test: NCI 60-cell line screen; assay type: cell-based, human
Outline: as §1

NCI 60 cell line panel = test: NCI 60-cell line inhibition, range over panel; assay type: cell-based; conditions: Homo sapiens
OVCAR-8 = test: NCI 60-cell line screen; assay type: cell-based, human
Outline: as §1

PI3Kγ enzyme = PI3Kγ enzyme (Homo sapiens, UniProt P48736); test: Adapta universal kinase assay, anti-PI3Kγ activity; assay type: biochemical
Sequence of PI3Kγ enzyme (P48736 whole entry): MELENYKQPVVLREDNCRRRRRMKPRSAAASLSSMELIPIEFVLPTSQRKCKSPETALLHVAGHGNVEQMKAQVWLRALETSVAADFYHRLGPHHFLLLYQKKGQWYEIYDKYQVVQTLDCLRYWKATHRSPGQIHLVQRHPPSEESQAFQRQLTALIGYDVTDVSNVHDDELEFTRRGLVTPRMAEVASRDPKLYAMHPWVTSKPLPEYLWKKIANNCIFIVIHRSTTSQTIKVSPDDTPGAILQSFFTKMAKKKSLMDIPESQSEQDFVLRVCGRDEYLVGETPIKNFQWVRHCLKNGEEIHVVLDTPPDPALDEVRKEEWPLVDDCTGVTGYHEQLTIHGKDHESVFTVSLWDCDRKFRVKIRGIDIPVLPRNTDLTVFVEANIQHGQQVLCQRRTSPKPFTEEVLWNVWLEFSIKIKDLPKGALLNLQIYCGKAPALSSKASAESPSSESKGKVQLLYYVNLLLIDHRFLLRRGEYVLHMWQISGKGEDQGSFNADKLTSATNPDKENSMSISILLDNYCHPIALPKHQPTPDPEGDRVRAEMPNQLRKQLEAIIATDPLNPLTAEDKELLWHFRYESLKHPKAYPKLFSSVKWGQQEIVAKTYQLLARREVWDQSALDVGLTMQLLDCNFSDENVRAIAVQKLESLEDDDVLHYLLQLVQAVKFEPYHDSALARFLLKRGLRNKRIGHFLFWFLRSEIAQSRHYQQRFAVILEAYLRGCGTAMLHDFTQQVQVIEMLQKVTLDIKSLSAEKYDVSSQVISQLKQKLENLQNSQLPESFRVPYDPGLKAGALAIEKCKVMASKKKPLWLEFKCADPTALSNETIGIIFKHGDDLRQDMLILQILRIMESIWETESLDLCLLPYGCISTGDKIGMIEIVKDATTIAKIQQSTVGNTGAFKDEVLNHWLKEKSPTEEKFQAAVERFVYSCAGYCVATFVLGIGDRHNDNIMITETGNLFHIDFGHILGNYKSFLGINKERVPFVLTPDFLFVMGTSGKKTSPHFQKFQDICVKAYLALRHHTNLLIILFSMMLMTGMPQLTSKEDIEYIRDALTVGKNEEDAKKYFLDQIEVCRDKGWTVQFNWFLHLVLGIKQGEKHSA
Outline: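 Adapta ADP-detection TR-FRET immunoassay with test compound at 100 μM. The kinase reaction runs 60 min. It is then stopped by a detection solution of EDTA, europium-labelled anti-ADP antibody and Alexa Fluor 647-labelled ADP tracer. ADP formed displaces the tracer and lowers the TR-FRET signal. ADP formation is calculated from the emission ratio.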

LOX IMVI = test: NCI 60-cell line screen; assay type: cell-based, human
SW-620 = test: NCI 60-cell line screen; assay type: cell-based, human
Outline: as §1

HT29 = test: NCI 60-cell line screen; assay type: cell-based, human
HCC-2998 = test: NCI 60-cell line screen; assay type: cell-based, human

Structure (SMILES): O=C(CNc1ccc([N+](=O)[O-])cc1)Nc1nc2ccccc2s1 [OMS5, N-(1,3-benzothiazol-2-yl)-2-(4-nitroanilino)acetamide]
- GI50 (UO-31; Homo sapiens, UO-31): 500 nM
- pIC50 (UO-31; Homo sapiens, UO-31): 5.89
- CC50 (UO-31; Homo sapiens, UO-31, read-out: LC50): 26.9 µM
- TGI (UO-31; UO-31, renal cancer): 3.8 µM
- pIC50 (A549 cancer cell line): 4.21
- inhibition at 100 µM (A549 cancer cell line; read-out: experimental % of inhibition on A549 cancer cell line): 64.2%
- TGI (HCT-15; HCT-15, colon cancer): 3.7 µM
- GI50 (HCT-15; Homo sapiens, HCT-15): 500 nM
- pIC50 (HCT-15; Homo sapiens, HCT-15): 6.15
- CC50 (HCT-15; Homo sapiens, HCT-15, read-out: LC50): 28.8 µM
- GI50 (TK-10; Homo sapiens, TK-10): 1500 nM
- pIC50 (TK-10; Homo sapiens, TK-10): 5.00
- CC50 (TK-10; Homo sapiens, TK-10, read-out: LC50): > 100 µM
- TGI (TK-10; TK-10, renal cancer): 15 µM
- zone of inhibition at 100 µg/mL (Staphylococcus aureus): 0 mm
- GI50 (MOLT-4; Homo sapiens, MOLT-4): 400 nM
- pIC50 (MOLT-4; Homo sapiens, MOLT-4): 6.22
- CC50 (MOLT-4; Homo sapiens, MOLT-4, read-out: LC50): > 100 µM
- TGI (MOLT-4; MOLT-4, leukemia): 12 µM
- GI50 (UACC-257; Homo sapiens, UACC-257): 1300 nM
- pIC50 (UACC-257; Homo sapiens, UACC-257): 5.60
- CC50 (UACC-257; Homo sapiens, UACC-257, read-out: LC50): 6.3 µM
- TGI (UACC-257; UACC-257, melanoma): 2.8 µM
- GI50 (NCI-H322M; Homo sapiens): 1100 nM
- pIC50 (NCI-H322M; Homo sapiens): 5.60
- CC50 (NCI-H322M; Homo sapiens, read-out: LC50): 28.8 µM
- TGI (NCI-H322M; non-small cell lung cancer): 4.1 µM
- TGI (HL-60(TB)): 14 µM
- TGI (CAKI-1; CAKI-1, renal cancer): 9.5 µM
- GI50 (CAKI-1; Homo sapiens, CAKI-1): 400 nM
- pIC50 (CAKI-1; Homo sapiens, CAKI-1): 6.05
- CC50 (CAKI-1; Homo sapiens, CAKI-1, read-out: LC50): 32.4 µM
- GI50 (NCI-H460; Homo sapiens, NCI-H460): 400 nM
- pIC50 (NCI-H460; Homo sapiens, NCI-H460): 6.30
- CC50 (NCI-H460; Homo sapiens, NCI-H460, read-out: LC50): 39.8 µM
- TGI (NCI-H460; NCI-H460, non-small cell lung cancer): 3.3 µM
- TGI (COLO 205; COLO 205, colon cancer): 1.5 µM
- GI50 (COLO 205; Homo sapiens, COLO 205): 400 nM
- pIC50 (COLO 205; Homo sapiens, COLO 205): 6.15
- CC50 (COLO 205; Homo sapiens, COLO 205, read-out: LC50): 4.7 µM
- GI50 (SK-OV-3; Homo sapiens, SK-OV-3): 1300 nM
- pIC50 (SK-OV-3; Homo sapiens, SK-OV-3): 5.28
- CC50 (SK-OV-3; Homo sapiens, SK-OV-3, read-out: LC50): > 100 µM
- TGI (SK-OV-3; SK-OV-3, ovarian cancer): 6.8 µM
- GI50 (PC-3; Homo sapiens, PC-3): 1600 nM
- pIC50 (PC-3; Homo sapiens, PC-3): 5.55
- CC50 (PC-3; Homo sapiens, PC-3, read-out: LC50): > 100 µM
- TGI (PC-3; PC-3, prostate cancer): 45 µM
- TGI (A549/ATCC; A549/ATCC, non-small cell lung cancer): 28 µM
- GI50 (A549/ATCC; Homo sapiens, A549): 800 nM
- pIC50 (A549/ATCC; Homo sapiens, A549): 5.82
- CC50 (A549/ATCC; Homo sapiens, A549, read-out: LC50): > 100 µM
- pIC50 [1]: 4.21 to 4.66
- GI50 (OVCAR-5; Homo sapiens, OVCAR-5): 1000 nM
- pIC50 (OVCAR-5; Homo sapiens, OVCAR-5): 5.60
- CC50 (OVCAR-5; Homo sapiens, OVCAR-5, read-out: LC50): 46.8 µM
- TGI (OVCAR-5; OVCAR-5, ovarian cancer): 5.4 µM
- GI50 (NCI 60 cell line panel; read-out: GI50, range over cell lines): 360 to 2300 nM
- pIC50 (NCI 60 cell line panel; read-out: IC50, range over cell lines): 4.92 to 6.36
- GI50 (OVCAR-8; Homo sapiens, OVCAR-8): 600 nM
- pIC50 (OVCAR-8; Homo sapiens, OVCAR-8): 6.05
- CC50 (OVCAR-8; Homo sapiens, OVCAR-8, read-out: LC50): > 100 µM
- TGI (OVCAR-8; OVCAR-8, ovarian cancer): 22 µM
- inhibition at 100 µM (PI3Kγ enzyme; read-out: % of inhibition (mean) against PI3Kγ enzyme): 0%
- inhibition at 100 µM (PI3Kγ enzyme; read-out: % of inhibition against PI3Kγ enzyme, point 1): 0%
- inhibition at 100 µM (PI3Kγ enzyme; read-out: % of inhibition against PI3Kγ enzyme, point 2): 0%
- GI50 (LOX IMVI; Homo sapiens): 600 nM
- pIC50 (LOX IMVI; Homo sapiens): 6.00
- CC50 (LOX IMVI; Homo sapiens, read-out: LC50): 8.7 µM
- TGI (LOX IMVI; melanoma): 2.6 µM
- GI50 (SW-620; Homo sapiens, SW-620): 500 nM
- pIC50 (SW-620; Homo sapiens, SW-620): 6.15
- CC50 (SW-620; Homo sapiens, SW-620, read-out: LC50): 43.7 µM
- TGI (SW-620; SW-620, colon cancer): 7.2 µM
- TGI (HT29; HT29, colon cancer): 2.1 µM
- GI50 (HT29; Homo sapiens, HT-29): 500 nM
- pIC50 (HT29; Homo sapiens, HT-29): 6.15
- CC50 (HT29; Homo sapiens, HT-29, read-out: LC50): 8.1 µM
- TGI (HCC-2998; HCC-2998, colon cancer): 2.2 µM
- GI50 (HCC-2998; Homo sapiens, HCC 2998): 900 nM
- pIC50 (HCC-2998; Homo sapiens, HCC 2998): 5.80
- CC50 (HCC-2998; Homo sapiens, HCC 2998, read-out: LC50): 5.3 µM
